High-throughput results (PubChem)
sEH inh – soluble epoxide hydrolase (human) inhibition. P34913. recombinant human sEH enzymatic activity assay. inhibition, % at 2 µM. 0.34% of 91,000 active. AID 707; in the data active means inhibition above about 80%
Target sequence (P34913 whole entry, looked up): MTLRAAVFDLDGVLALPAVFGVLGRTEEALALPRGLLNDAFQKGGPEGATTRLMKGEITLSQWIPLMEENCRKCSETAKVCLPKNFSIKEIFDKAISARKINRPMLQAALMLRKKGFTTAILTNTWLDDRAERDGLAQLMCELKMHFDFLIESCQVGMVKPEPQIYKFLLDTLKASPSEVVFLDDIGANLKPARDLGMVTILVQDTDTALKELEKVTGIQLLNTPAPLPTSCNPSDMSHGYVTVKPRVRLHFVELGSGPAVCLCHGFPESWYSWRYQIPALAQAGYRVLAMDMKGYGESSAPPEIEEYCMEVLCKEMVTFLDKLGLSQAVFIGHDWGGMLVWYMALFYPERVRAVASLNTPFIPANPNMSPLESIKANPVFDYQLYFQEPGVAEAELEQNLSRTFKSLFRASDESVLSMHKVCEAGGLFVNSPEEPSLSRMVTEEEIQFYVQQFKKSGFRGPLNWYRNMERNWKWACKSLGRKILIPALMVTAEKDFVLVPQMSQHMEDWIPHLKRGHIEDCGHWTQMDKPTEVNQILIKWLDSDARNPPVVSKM
Rev-RRE block – inhibitors of HIV-1 Rev-RRE RNA interaction. inhibition, % at 8 µM. 0.79% of 97,000 active. Rev peptide-RRE RNA binding, FRET. AID 704. P05866;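 active means inhibition above the screen-wide mean plus 3 SD, cut at about 35% in these data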;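 further: 0% = median DMSO wells and 100% = median Neomycin B control wells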
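Assay system: Labelled RRE RNA duplex and labelled Rev peptide | Times: 5 min preincubation and 15 min binding, 25 °C | Detection: FRET, ex 480 nm, em 540 and 671 nm | Evaluation: % inhibition of FRET ratio versus controls | Benchmarks: DMSO wells as 0% and neomycin B wells as 100% inhibition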
sEH activator – increases human soluble epoxide hydrolase activity. purified human sEH enzymatic activity, activator screen. P34913. 0.04% of 91,000 active. activation, % at 2 µM. AID 717; in the data active means activation above about 37%
ERa SRC1 inh – ER-alpha (human) coactivator binding inhibition; inhibition, % at 25.6 µM; P03372; AID 629; TR-FRET ER-alpha LBD / SRC-1 peptide, estradiol-bound; 1.7% of 86,000 active; in the data active means inhibition above about 50%;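 further: 0% = receptor plus peptide control and 100% = peptide only without receptor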
ERa coact pot – enhances coactivator binding to human estrogen receptor alpha | TR-FRET ERalpha-LBD/SRC-Cy5 coactivator binding, 2 h; 100 = basal binding, no effect | coactivator binding (% of control), % at 25.6 µM | 1.3% of 86,000 active | AID 639; in the data active means activity above about 200%;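 further: binding measured in presence of low estradiol as agonist stimulus; 0% = peptide alone without receptor and 100% = receptor with peptide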
ERb SRC1 inh – blocks coactivator binding to human estrogen receptor beta; Q92731; 1.3% of 86,000 active; TR-FRET ER-beta LBD / SRC1-Cy5 peptide binding; receptor agonist-loaded with 1 µM estradiol; inhibition, % at 25.6 µM;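 active means compounds whose percent inhibition of the receptor-coactivator binding signal exceeds about 50% in the single-dose screen, limit read from the data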;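 further: 0% = receptor plus peptide wells without compound and 100% = peptide-only wells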
Numbers without * were called inactive; . = no result given; [ ] = another dose, or the depositor's remark. The list is not random: actives were taken first. Their share in the collection is about 3.5%.

SMILES	sEH inh	Rev-RRE block	sEH activator	ERa SRC1 inh	ERa coact pot	ERb SRC1 inh
O=c1[nH]c(CN2CC=C(c3ccccc3)CC2)nc2cc(C(F)(F)F)ccc12	8	45*	-10	-3	92	-10
COc1ccc(CN2CCN(c3ccccc3)CC2)c(C)c1C	2	5	-2	.	.	.
CN1CCc2nc3sc(C#N)c(N)c3c(-c3cccs3)c2C1	-11	32	13	15	79	18
CC1CCC(NCC(O)c2ccccc2)CC1 (stereo unspecified)	16	1	-14	1	294*[fluorescence artefact?]	-4
CC12CN3CC(c4ccccc4)(CN(C1)C31CCCCC1)C2=O	-1	3	0	5	107	-2
CCOc1ccc2[nH]c(=O)c(CN(CCO)C3(c4nnnn4C4CCCCC4)CCCCC3)cc2c1	11	8	-11	12	239*	-1
CN(Cc1ccccc1)Cc1ccccc1OC(=O)N(C)C	.	-1	.	8	104	6
CCN(CC)c1ccc(N=Cc2c(O)n(-c3ccc(OC)cc3)c(=O)[nH]c2=O)cc1	8	72*	-6	3	86	14
Cc1cc2c(C(F)(F)F)cc(=O)oc2c2c1NCCC2	-1	130*[fluorescence artefact?]	2	36	123	24
O=C(C1CC(c2ccccc2O)=NO1)N1CCC2(CC1)OCCO2 (stereo unspecified)	3	9	0	-1	94	-5
O=P1(NCc2ccco2)COc2ccccc2OC1	-6	9	5	-1	211*[fluorescence artefact?]	2
O=P1(NC2CCCC2)COc2ccccc2OC1	-7	1	8	4	109	4
C1=C(c2c[nH]c3ccccc23)CCNC1	-1	99*[fluorescence artefact?]	5	-14	86	-20
CN1CCc2nc(N)c(C#N)c(-c3ccccc3)c2C1	-6	46*	7	.	.	.
Cc1nc2ccccc2c(=O)n1-c1ccc(F)cc1	.	.	.	-14	109	4
CC(C)N1CC=C(c2c[nH]c3ccccc23)CC1	-18	-3	15	.	.	.
COc1ccc2[nH]c(C)c(CCN3CCC(=O)C(C)C3C)c2c1 (stereo unspecified)	.	-4	.	41	83	64*[fluorescence artefact?]
CC(=O)c1c(C)n(CCCOC(C)C)c2ccc(O)cc12	0	-3	4	9	108	5
C=CCn1c(O)c(C=NCCN(C)C)c(=O)[nH]c1=O	-7	38*	7	-24	101	-24
CCN(CC)c1ccc(N=Cc2c(O)n(-c3ccc(Cl)cc3)c(=O)[nH]c2=O)cc1	-1	31	2	.	.	.
O=c1cc(C(F)(F)F)c2cc3c4c(c2o1)CCCN4CCC3	-4	132*[fluorescence artefact?]	6	-5	96	1
CCN(CC)P(=O)(NC(=O)C(Cl)(Cl)Cl)N(CC)CC.[Cl-].[Cl-].[Cl-].[Nd+3]	9	8	-10	69*[fluorescence artefact?]	95	50*[fluorescence artefact?]
